Measurements gathered from unrelated publications.
Compare with care: the assays were run in different laboratories.
Cell line: HCT-116
Read-out: cell growth or viability

Cc1c(OCC(F)(F)F)ccnc1COc1ccc(NC(=O)Nc2ccc(Cl)c(C(F)(F)F)c2)cc1  IC50 (MTT; 72 h): 5.6 µM
Cc1c(C)c2c(O)cc(O)cc2oc1=O  IC50 (MTT; 36 h): > 20 µM
O=c1cc(-c2ccc(O)c(O)c2)oc2cc(O)cc(O)c12  IC50 (WST-1; 48 h): 11.1 µM
COc1c(C)cnc(COc2ccc(NC(=O)Nc3ccc(Cl)cc3)cc2)c1C  IC50 (MTT; 72 h): 19.3 µM
COc1cc(-c2nc(C(=O)Nc3nnc(-c4cc5ccccc5n4C)s3)cc3c2[nH]c2ccccc23)cc(OC)c1OC  IC50 (MTT; 72 h): 6.11 µM
COc1cc(Nc2nccc(-c3cnn4nc(OC)ccc34)n2)cc(C(F)(F)F)c1  IC50 (ATP luminescence): 0.55 µM
CC1=C(O)C(=O)C=C2C1=CC=C1[C@@]2(C)CC[C@@]2(C)[C@@H]3C[C@](C)(C(=O)OCCCn4ccc5ccccc54)CC[C@]3(C)CC[C@]12C  IC50 (MTT; 48 h): 2.75 µM
COc1cc(/C=N/c2nc(SC)nn2-c2ccc(C(=O)O)cc2)ccc1O  IC50 (MTT): 61.1 µM
CC1CCC(OCn2c[n+](Cc3ccccc3)c3ccccc32)CC1 (stereo not drawn)  IC50 (MTT; 72 h): 21.9 µM
Cc1c(OCC(F)(F)F)ccnc1COc1ccc(NC(=O)Nc2cc(F)cc(F)c2)cc1  IC50 (MTT; 72 h): 52 µM
COc1cc(OC)c(/C=C/S(=O)(=O)Nc2ccc(OC)c(N)c2)c(OC)c1  IC50 (trypan blue; 96 h): 0.004 µM
COc1ccc(NC(=O)Nc2ccc(OCc3ncc(C)c(OC)c3C)cc2)cc1  IC50 (MTT; 72 h): > 100 µM
O=C1Nc2c(C(F)(F)F)cccc2[C@@]1(c1ccc(O)cc1)c1ccc(OC(F)(F)F)cc1  IC50 (resazurin; 7 days): 0.093 µM
COc1cccc2c1C(=O)c1c(O)c3c(c(O)c1C2=O)C[C@@](O)(C(=O)CO)C[C@@H]3O[C@H]1C[C@H](N)[C@H](O)[C@H](C)O1  IC50 (MTT): 64 µM
O=C(NC(=S)NCc1ccccc1)c1ccc2ccccc2c1  IC50 (48 h): 4.55 µM
CC(=O)OCCOC(=O)[C@]1(C)CC[C@]2(C)CC[C@]3(C)C4=CC=C5C(=CC(=O)C(O)=C5C)[C@]4(C)CC[C@@]3(C)[C@@H]2C1  IC50 (MTT; 48 h): 0.47 µM
CC(=O)Oc1ccc2c(CSC(C)=O)cc(=O)oc2c1  IC50 (MTT; 36 h): > 20 µM
COc1cc([C@@H]2c3cc4c(cc3[C@@H](O[C@@H]3O[C@@H]5CO[C@@H](C)O[C@H]5[C@H](O)[C@H]3O)[C@H]3COC(=O)[C@H]23)OCO4)cc(OC)c1O  IC50 (MTS; 72 h): 19.3 µM
CC(=O)c1ccc(-c2cccc(NC(=O)CCc3cccc4c3B(O)OC4)c2)cc1  IC50 (ATP luminescence; 72 h): 0.28 µM
COc1ccc(NC(=O)Nc2ccc(OCc3nccc(OC)c3OC)cc2)cc1  IC50 (MTT; 72 h): 13.1 µM
c1ccc2cc(-c3nnc(NC4CCCCC4)[nH]3)ccc2c1  IC50 (48 h): 2.53 µM
CC1(C)CC[C@]2(C)CC[C@]3(C)C(=CC[C@@H]4[C@@]5(C)CC[C@H](O)C(C)(C)[C@@H]5CC[C@]43C)[C@@H]2C1  IC50 (WST-1; 48 h): 91.3 µM
CC(C)n1c(/C=C/C(O)CC(O)CC(=O)O)c(-c2ccc(F)cc2)c2ccccc21 (stereo not drawn)  IC50 (SRB; 72 h): 7.06 µg/mL
Cc1c(NC(=O)c2ccc(C(C)(C)C)cc2)cccc1-c1cn(C)c(=O)c(Nc2ccc(C(=O)N3CCOCC3)cc2)n1  IC50: > 10 µM
CC[C@H](C)C(=O)O[C@H]1C[C@H](O)C=C2C=C[C@H](C)[C@H](CC[C@@H](O)C[C@@H](O)CC(=O)O)[C@H]21  IC50 (SRB; 72 h): 1.57 µg/mL
O=c1cc(CCl)c2ccc(O)cc2o1  IC50 (MTT; 36 h): 8.47 µM
CCNC(=S)NC(=O)c1ccc2ccccc2c1  IC50 (48 h): 4.14 µM
O=c1c(O)c(-c2ccc(O)c(O)c2)oc2cc(O)cc(O)c12  IC50 (WST-1; 48 h): 9.1 µM
CC(=O)Oc1ccc2ccc(=O)oc2c1CBr  IC50 (MTT; 36 h): > 20 µM
O=C(Nc1nnc(-c2cc3ccccc3[nH]2)s1)c1cc2c([nH]c3ccccc32)c(-c2ccccc2)n1  IC50 (MTT; 72 h): 5.12 µM
COc1ccnc(COc2ccc(NC(=O)Nc3cccc(C(F)(F)F)c3)cc2)c1OC  IC50 (MTT; 72 h): 22.9 µM
O=C(O)c1ccc(-n2nc(Oc3ccccc3)nc2/N=C/c2cc([N+](=O)[O-])ccc2O)cc1  IC50 (MTT): 62.8 µM
COc1cccc2c1C(=O)c1c(O)c3c(c(O)c1C2=O)C[C@@](O)(C(=O)CO)C[C@@H]3O[C@H]1C[C@H](N)[C@H](O)[C@H](C)O1  IC50 (SRB): 0.11 µM
O=C(NC(=S)NC1CCCCC1)c1ccc2ccccc2c1  IC50 (48 h): 4.62 µM
Nc1nc(Oc2ccccc2)nn1-c1ccc(C(=O)O)cc1  IC50 (MTT): 61.2 µM
COc1cc(CNC(=O)CCCC/C=C/C(C)C)ccc1O  IC50 (SRB): 40.2 µM
COCCCOC(=O)[C@]1(C)CC[C@]2(C)CC[C@]3(C)C4=CC=C5C(=CC(=O)C(O)=C5C)[C@]4(C)CC[C@@]3(C)[C@@H]2C1  IC50 (MTT; 48 h): 0.49 µM
O=C(/N=C1\SCC(=O)N1C1CCCCC1)c1ccc2ccccc2c1  IC50 (48 h): 9.12 µM
COc1ccnc(COc2ccc(NC(=O)Nc3ccc(Cl)c(C(F)(F)F)c3)cc2)c1OC  IC50 (MTT; 72 h): 18.1 µM
COc1cccc2c1C(=O)c1c(O)c3c(c(O)c1C2=O)C[C@@](O)(C(=O)CO)C[C@@H]3O[C@H]1C[C@H](N)[C@H](O)[C@H](C)O1  IC50 (48 h): 1.02 µM
Cc1ccc([P+](CCCCCCCCCCONC(N)=O)(c2ccc(C)cc2)c2ccc(C)cc2)cc1  IC50 (imaging): 3.7 µM
COc1ccc(O)c(/C=N/c2nc(SC)nn2-c2ccc(C(=O)O)cc2)c1  IC50 (MTT): 55.3 µM
O=c1ccc2ccc(O)c(CO)c2o1  IC50 (MTT; 36 h): > 20 µM
CC[C@]1(O)C[C@H]2CN(CCc3c([nH]c4ccccc34)[C@@](C(=O)OC)(c3cc4c(cc3OC)N(C=O)[C@H]3[C@@](O)(C(=O)OC)[C@H](OC(C)=O)[C@]5(CC)C=CCN6CC[C@]43[C@@H]65)C2)C1  IC50 (fluorescence; 72 h): 0.0017 µM
COc1ccc(Nc2nc(-n3nc(C)cc3C)nc(-n3nc(C)cc3C)n2)cc1  IC50 (MTT; 72 h): 3.66 µM
CC(C)[C@H](N)c1nc2cc(-c3ccncc3F)sc2c(=O)[nH]1  IC50 (MTT): 0.158 µM
COCCCOc1ccnc(COc2ccc(NC(=O)Nc3cccc(C(F)(F)F)c3)cc2)c1C  IC50 (MTT; 72 h): 8.81 µM
COc1ccc(-c2nc(C(=O)Nc3nnc(-c4cc5ccccc5n4C)s3)cc3c2[nH]c2ccccc23)cc1  IC50 (MTT; 72 h): 8.07 µM
